# High-throughput results deposited in PubChem BioAssay by several laboratories.
# NPY Y1 blocker: NPY-Y1 (human) receptor antagonism. P25929. HEK293-CNG Y1 cells, membrane potential fluorescence; NPY at EC95, then isoproterenol. inhibition, % at 3.6 µM. 1% of 200,000 active. AID 1040;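 active = inhibition above the campaign mean inhibition of all tested compounds plus 3 SD, cut at about 20% in these data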;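 also: 0% = DMSO wells given NPY plus isoproterenol and 100% = isoproterenol alone without NPY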
# Target sequence (P25929 whole entry, looked up): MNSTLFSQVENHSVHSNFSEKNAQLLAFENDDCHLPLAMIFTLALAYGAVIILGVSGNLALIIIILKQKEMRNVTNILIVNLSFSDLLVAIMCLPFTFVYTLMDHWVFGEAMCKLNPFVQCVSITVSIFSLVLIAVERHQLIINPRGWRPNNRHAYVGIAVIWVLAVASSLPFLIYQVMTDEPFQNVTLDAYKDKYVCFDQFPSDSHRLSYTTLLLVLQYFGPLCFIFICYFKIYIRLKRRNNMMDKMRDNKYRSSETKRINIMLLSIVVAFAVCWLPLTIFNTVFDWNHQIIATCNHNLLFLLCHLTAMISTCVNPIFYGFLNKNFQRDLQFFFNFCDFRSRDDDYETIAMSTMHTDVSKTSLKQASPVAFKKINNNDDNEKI
#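 Test system – HEK293 Y1/CNG channel cell line · Also added – NPY agonist 25 nM, then isoproterenol 1 µM plus Ro 20-1724 25 µM · Compound dosing – one concentration, 3.6 µM, in 0.4% DMSO · Schedule – compound incubation 1 h at room temperature, readout 45 min post-stimulation · Technique – fluorescence, membrane potential probe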
# NPY Y2 blocker: antagonists of human neuropeptide Y receptor Y2. NPY-Y2 expressing cells, antagonist mode. inhibition, % at 2.7 µM. 0.99% of 140,000 active. AID 793; in the data active = inhibition above about 17%;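 also: 0% = vehicle with agonist challenge and 100% = reference antagonist with challenge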
# Calpain2 inh: blocks pig calpain II enzyme activity; purified calpain II, fluorogenic peptide substrate, 30 min; inhibition, % at 16 µM; 0.37% of 220,000 active; AID 1236;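 active = inhibition above about 50%, limit read from the data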
# Tb hexokinase: T. brucei hexokinase 1 inhibition; recombinant TbHK1, G6PDH-coupled NADH A340; inhibition, % at 10 µM; 0.11% of 220,000 active; AID 1430;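 active = inhibition of 50% or more in the single-dose primary screen; inactive = inhibition below 50%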
# NPY2 pot ag: potentiators or agonists of human neuropeptide Y receptor Y2; P49146; cells expressing NPY-Y2, potentiator/agonist read-out; activation, % at 3.6 µM; 0.45% of 220,000 active; AID 1359; in the data active = activation above about 27%;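 also: cells stimulated with NPY near EC25 plus isoproterenol at EC100; 0% = vehicle plus submaximal agonist and 100% = vehicle plus saturating agonist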
# NPY1 pot ag: potentiates or activates human NPY-Y1 receptor | NPY-Y1 expressing cells, potentiator/agonist activation | activation, % at 3.6 µM | 0.37% of 220,000 active; in the data active = activation above about 33%, passing the limit was not always enough;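 also: cells stimulated with NPY at EC10 then isoproterenol at EC100; 0% = low agonist plus stimulus and 100% = saturating agonist plus stimulus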
# Numbers without * were called inactive; . = not tested or not shown. This is a sample that favours compounds with a hit; in the whole collection about 2.3% have one here.
SMILES,NPY Y1 blocker,NPY Y2 blocker,Calpain2 inh,Tb hexokinase,NPY2 pot ag,NPY1 pot ag
COc1ccccc1NC(=O)c1cc2cc(Br)ccc2cc1O,.,.,-54,11,86*,96*
Nc1[nH]ncc1-c1ccccc1,1,.,-7,5,9,-1
Cc1cc(C)c(C)c(OCCCN(C)C)c1,4,4,39,0,-10,-9
CC(=O)c1c(C)nc2ccc(Br)cc2c1-c1ccccc1,22*,.,-20,-1,-11,-13
CN(C(=O)c1ccc2c(c1)SC1=NS(=O)(=O)CCN12)C(c1ccccc1)c1ccccc1,37*,22*,13,-6,-20,-21
N#CCc1ccc(NC(=O)Nc2cccc(Cl)c2)cc1,-18,-3,20,-1,20,37*
CCc1ccc(-n2c(SCC(=O)N3Cc4ccccc4CC3C(=O)O)nnc2-c2ccncc2)cc1 (configuration not stated),.,.,11,-5,-16,4
Nc1nc(CN2CCN(c3cccc(Cl)c3)CC2)nc(N2CCCc3ccccc32)n1,13,16,-17,-8,-37,-59
C=CCn1c(=O)c2ccc(C(=O)NCc3ccccc3)cc2n(Cc2ccc(C)cc2)c1=O,-3,-1,-4,-12,-2,-16
CCOC(=O)c1ccc(NC(=O)Cn2ncc(Cl)c(Cl)c2=O)cc1,-9,1,4,9,18,59*
Cc1cccc(OCCC(=O)Nc2ccc(C)c(S(=O)(=O)N3CCCCC3)c2)c1,7,5,55*,6,5,10
Cc1cc(C)c(S(=O)(=O)Nc2cccc(/C=C/C(=O)O)c2)c(C)c1,-2,-1,-20,30,1,-13
O=C(COC(=O)CNC(=O)c1ccc(Cl)cc1)Nc1cccc(S(=O)(=O)N2CCCC2)c1,.,.,6,4,-3,25
C=CCSC(=C(C#N)C#N)c1cc2c([nH]1)CCCC2,-10,-2,-31,-4,43*,35*
O=S(=O)(c1cccc(NC(=S)N2CCN(c3ccc(F)cc3)CC2)c1)C(F)F,-10,-2,9,-2,9,9
Cn1cnnc1SCc1ccc(C(=O)N=Nc2c(O)n(Cc3ccc(Cl)cc3)c3ccccc23)cc1,-8,-2,-43,-15,46*,47*
COc1cccc(OCc2nc(-c3ccc(Br)o3)no2)c1,15,.,8,1,-34,-35
CCN(CC)CC#CCC(OC)(c1ccccc1)c1ccccc1,19,.,16,14,-22,-13
CC1(C)C(N(O)C(=O)Nc2ccc(Cl)cc2)N(c2ccc(Cl)cc2)C(=O)N1CC(=O)NN (configuration not stated),-8,0,-23,-6,43*,41*
CCOC(=O)Cc1csc(NC(=O)Nc2cccc(OC)c2)n1,.,.,27,5,14,1
C=C(C)CNC(=S)N/N=C/c1c(F)cccc1F,-1,.,57*,-3,-9,-19
O=C1CC(N2CCSCC2)C(=O)N1c1ccc(F)cc1 (configuration not stated),.,.,1,-5,13,16
OCc1cc(C(O)CNCCCCCCOCCCCc2ccccc2)ccc1O (configuration not stated),-11,.,24,.,86*,78*
Nc1ccccc1C(=O)NNc1c2ccccc2nc2ccccc12,.,.,-18,-1,16,29
CCC(=O)N(Cc1ccc(S(N)(=O)=O)cc1)C1CC(=O)N(c2ccccc2)C1=O (configuration not stated),-1,.,14,-9,-9,-3
SMILES,NPY Y1 blocker,NPY Y2 blocker,Calpain2 inh,Tb hexokinase,NPY2 pot ag,NPY1 pot ag
CCCCC(CC)CNC(=O)c1cccs1 (configuration not stated),2,1,8,1,-7,20
O=C(O)CCc1ccc(-c2ccc(F)cc2)n1Cc1ccco1,-10,0,-8,5,71*,80*
COc1ccc(N(C)S(=O)(=O)c2cccc(C(=O)NCc3ccc4c(c3)OCO4)c2)cc1,2,.,11,2,8,-11
O=C(N/N=C/c1ccc(Cl)c([N+](=O)[O-])c1)C1CC1,2,.,54*,3,-10,5
Cc1ccc(O)c(C2=NCCNC(C(F)(F)F)=C2)c1,-2,1,24,-37,1,20
Cc1ccc(Nc2c(-c3ccc(N4CCOCC4)cc3)nc3ncccn23)c(C)c1,-10,-5,-55,-13,67*,58*
Cc1cc(C(=O)CCl)c(C)n1CCc1ccc(Cl)cc1,-4,.,-15,3,91*,63*
CCOc1ccc(Oc2c(/C=N/NC(=O)COc3ccccc3OC)c(C)nn2-c2ccccc2)cc1,30*,26*,5,-6,-17,-15
Cc1[nH]c2ccccc2c1CCN(Cc1cccnc1)C(=S)Nc1cccc(F)c1,-6,.,61*,3,1,35
O=C(CSc1nc2ccccc2s1)Nc1cc(S(=O)(=O)N2CCOCC2)ccc1O,-2,5,-16,12,-6,-10
CCOC(=O)c1cnc2ccc(OCC)cc2c1N(C)Cc1ccccc1,31*,35*,30,21,-18,-51
c1ccc(N2CCN(c3ncnc4scc(-c5cccs5)c34)CC2)cc1,3,9,54*,6,6,0
COc1ccc(C(=O)N2c3cc4c(cc3C(C)=CC2(C)C)OCO4)cc1,9,6,52*,-6,-11,4
CCn1ccnc1CN(C)Cc1cn(-c2cc(C)ccc2C)nc1-c1ccccc1,4,.,27,0,-8,-9
CCC1Oc2ccccc2N(CC(=O)NCc2cccs2)C1=O (configuration not stated),3,.,-23,-7,-9,3
O=C(C[n+]1ccc(/C=C/c2ccccc2)cc1)c1ccc2c(c1)OCCO2,.,.,-25,-63,1,-12
c1ccc(Oc2c3ccccc3nc3ccccc23)cc1,.,.,-57,-4,19,9
COC(=O)c1ccc(COc2ccc(/C=N/NC(N)=S)cc2)o1,.,.,-12,-24,3,15
O=S(=O)(Nc1ccc(-n2cccc2)cc1)c1ccc(Cl)cc1Cl,-1,5,65*,7,-12,1
CCOC(=O)CSc1nc2c(sc(=S)n2-c2ccccc2OC)c(=O)n1Cc1ccco1,34*,27*,37,-20,-33,8
COc1cc2c(cc1OC)-c1cc(NC3CC3)nc(=O)n1CC2,11,4,-45,-46,2,-7
O=C(CN(Cc1cccs1)C(=O)CCC(=O)Nc1ccccn1)NCc1ccccc1,-2,.,-8,-2,3,-1
COC(=O)c1cc(Cl)c(NC(=O)C(C)C)cc1OC,5,.,-18,1,-5,-14
COC(=O)Cc1c[nH]c2cccc(OCC(O)CN(Cc3ccc([N+](=O)[O-])cc3)C(C)(C)C)c12 (configuration not stated),-15,4,-1,2,103*,107*
CC(C)c1ccc(NC(=O)c2csnn2)cc1,4,-3,11,2,1,31
